From ChEMBL document CHEMBL1148918, “New pseudopterosin and seco-pseudopterosin diterpene glycosides from two Colombian isolates of Pseudopterogorgia elisabethae and their diverse biological activities” (J Nat Prod, 2004) come the findings set out here.

In brackets after ≈: the same amount, converted by molar mass.

One may read the IC50 as the concentration that inhibits the measured activity by half. As a reminder, the inhibition is the drop in the measured response relative to a control, in per cent. For orientation: GI50 means the concentration giving 50% growth inhibition. A word on the EC50: it is the midpoint of the concentration-response curve.

Test [1] is described as follows: (§1) Antiinflammatory activity in LPS-stimulated rat neonatal microglia assessed as inhibition of PMA-induced superoxide anion production preincubated 15 mins prior to PMA challenge. Format: functional, cell-based. In short, it runs like this:
(§2)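 Neonatal rat microglia, 2 × 10^5 cells/well, primed 17 h with LPS (0.3 ng/mL) in DMEM + 10% FBS + penicillin/streptomycin at 35.9 °C, 5% CO2. Cells washed with warm HBSS, given compound (0.01-10 µM) or DMSO vehicle for 15 min, then PMA (1 µM). Triplicate wells, two independent experiments.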

The test system of test [2] is Microglia. Described as §1. Type of test: functional, cell-based. The procedure, abridged: as §2
A short description of test [3]: (§3) Antiinflammatory activity in LPS-stimulated rat neonatal microglia assessed as inhibition of PMA-induced TXB2 production preincubated 15 mins prior to PMA challenge. Type of test: functional, cell-based. In short, it runs like this:
as §2

Test [4] concerns Microglia. The description is as §3. Format: functional, cell-based. In short, it runs like this:
as §2

Test [5] concerns Mycobacterium tuberculosis. The experiment in a line: Antimycobacterial activity against Mycobacterium tuberculosis H37Rv at 6.25 ug/mL. Type of test: functional.
Test [6] deals with NCI-H460. The experiment in a line: Cytotoxicity against human NCI-H460 cells relative to control. Format: functional. On the set-up: concentration or dose not given beside the values. In short, it runs like this:
(§4)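 One-dose primary screen on a three-line panel (MCF-7, NCI-H460, SF268). Growth of treated cells given as percent of untreated controls.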

A short description of test [7]: Cytotoxicity against human NCI60 cells. Type of test: functional.
Test [8] can be described thus: (§5) Antiinflammatory activity in LPS-stimulated rat neonatal microglia assessed as drug level causing 50% PMA-induced LDH release preincubated 15 mins prior to PMA challenge by spectrophotometry. Type of test: functional. In short, it runs like this:
as §2
(In general: Release of lactate dehydrogenase indicates damage to the cell membrane.)

Test [9] deals with Microglia. Described as §5. Type of test: functional. The procedure, abridged:
as §2

The subject of test [10] is MCF7. The test is described as follows: Cytotoxicity against human MCF7 cells relative to control. Type of test: functional. Details: concentration or dose not given beside the values. In short, it runs like this:
as §4

In test [11] the test system is Plasmodium falciparum. The test is described as follows: Antimalarial activity against chloroquine-resistant Plasmodium falciparum W2 after 48 hrs by fluorimetry. Type of test: functional, organism-based. As to conditions: W2, 48 h.
For test [12], the system named is SF-268. The experiment in a line: Cytotoxicity against human SF268 cells relative to control. Format: functional. Details: concentration or dose not given beside the values. The procedure, abridged:
as §4

Test [13] concerns Human alphaherpesvirus 1. The test is described as follows: Antiviral activity against HSV1. Type of test: functional, organism-based.
Test [14] deals with Human alphaherpesvirus 2. The experiment in a line: Antiviral activity against HSV2. Type of test: functional, organism-based.
For test [15], the system named is Human betaherpesvirus 5. The test is described as follows: Antiviral activity against HCMV. Format: functional, organism-based.
In test [16] the test system is Human alphaherpesvirus 3. The test is described as follows: Antiviral activity against VZV. Type of test: functional, organism-based.

For `CC(=O)O[C@H]1[C@H](O)[C@@H](Oc2c(C)c3c4c(c2O)[C@@H](C)CC[C@@H]4[C@@H](C)C[C@H]3C=C(C)C)OC[C@H]1O` [PSEUDOPTEROSIN V], the IC50 in test [1] was over 10 µM; in [3], over 10 µM; in [11] it was 1 µg/mL (≈ 2.11 µM). Moreover, the Activity entry in test [2] was “Dose-dependent effect”; in [4] it was “Dose-dependent effect”; in test [6], 0%; in test [8], 2.2 µM; in [9] it was “Dose-dependent effect”; in test [10] it was 0%. Also, in [12], the Activity amounted to 0%. Moreover, the inhibition at 6.25 µg/mL in [5] was found to be 25%. For the same compound, in test [7], the GI50 was found to be 20 µM.

For `CC(=O)O[C@@H]1[C@@H](Oc2c(C)cc3c(c2O)[C@@H](C)CC[C@@H]3[C@@H](C)CCC=C(C)C)OC[C@@H](O)[C@H]1O`, the IC50 in test [1] and in test [3] was over 10 µM each time. In addition, the Activity entry in test [2] is “Dose-dependent effect”; in test [4], “Dose-dependent effect”; in [8], 10 µM; in test [9] it was “Dose-dependent effect”. In test [5], the inhibition at 6.25 µg/mL was found to be 37%.

Take `CC(=O)O[C@@H]1[C@@H](Oc2c(C)c3c4c(c2O)[C@@H](C)CC[C@@H]4[C@@H](C)C[C@H]3C=C(C)C)OC[C@@H](OC(C)=O)[C@H]1O` [PSEUDOPTEROSIN X]: the IC50 in test [1] was 10 µM; in test [3] it was over 10 µM. Also, the Activity entry was “Dose-dependent effect” in test [2], “Dose-dependent effect” in [4], 2.35 µM in [8] and “Dose-dependent effect” in test [9].

Turning to `Nc1nc2c(ncn2COCCO)c(=O)[nH]1` [ACYCLOVIR], the EC50 in test [13] and in test [14] was 0.95 µM each time.

`CC(=O)O[C@@H]1CO[C@H](Oc2c(C)cc3c(c2O)[C@@H](C)CC[C@@H]3[C@@H](C)CCC=C(C)C)[C@@H](O)[C@@H]1O`: the IC50 in [1] and in [3] was over 10 µM each time. The Activity entry was “Dose-dependent effect” in [2], “Dose-dependent effect” in test [4], 3.6 µM in test [8] and “Dose-dependent effect” in [9]. The compound further showed an inhibition at 6.25 µg/mL in [5] of 25%.

Turning to `CC(=O)O[C@H]1[C@@H](O)[C@H](O)[C@H](Oc2c(C)c3c4c(c2O)[C@@H](C)CC[C@@H]4[C@@H](C)C[C@H]3C=C(C)C)O[C@H]1C` [PSEUDOPTEROSIN P], the EC50 was found to be 2.9 µM in test [13], 2.9 µM in [14], 2.9 µM in test [15] and 2.6 µM in test [16]. Also, the IC50 was over 10 µM in test [1], over 10 µM in test [3] and 12 µg/mL (≈ 24.6 µM) in [11]. Also, the Activity entry in test [2] was “Dose-dependent effect”; in test [4] it was “Dose-dependent effect”; in [6] it was 0%; in test [8] it was 0.6 µM; in test [9], “Dose-dependent effect”; in test [10] it was 0%. Further, the Activity in [12] is reported as 0%. Moreover, testing at 6.25 µg/mL in [5] gave an inhibition of 76%. This compound showed a GI50 in [7] of 1.7 µM.

On to `CC(=O)O[C@H]1[C@H](O)[C@H](Oc2c(C)c3c4c(c2O)[C@@H](C)CC[C@@H]4[C@@H](C)C[C@H]3C=C(C)C)O[C@@H](C)[C@H]1O` [PSEUDOPTEROSIN Q], for which the IC50 is 11.2 µM in [1], 4.7 µM in test [3] and 15 µg/mL (≈ 30.7 µM) in [11]. The Activity result in test [2] was “Dose-dependent effect”; in test [4], “Dose-dependent effect”; in test [6], 101%; in [8] it was 3.4 µM; in [9], “Dose-dependent effect”; in test [10] it was 103%. The compound also registered an Activity in test [12] of 107%. The inhibition at 6.25 µg/mL in test [5] amounted to 37%.

As for `CC(=O)O[C@H]1[C@H](O)[C@@H](Oc2c(C)c3c4c(c2O)[C@@H](C)CC[C@@H]4[C@@H](C)C[C@H]3C=C(C)C)OC[C@H]1OC(C)=O` [PSEUDOPTEROSIN W], the IC50 in [1] and in test [3] was over 10 µM each time. Besides, the Activity result in test [2] is “Dose-dependent effect”; in [4] it was “Dose-dependent effect”; in test [6] it was 0%; in test [8] it was 10 µM; in test [9] it was “Dose-dependent effect”; in test [10], 0%. This compound also gave an Activity in test [12] of 0%.

Take `CC(=O)O[C@@H]1CO[C@H](Oc2c(C)c3c4c(c2O)[C@@H](C)CC[C@@H]4[C@@H](C)C[C@H]3C=C(C)C)[C@@H](O)[C@@H]1O` [PSEUDOPTEROSIN U]: the IC50 in test [1] was 14.7 µM; in [3], over 10 µM; in test [11], 19 µg/mL (≈ 40 µM). For the same compound, the Activity entry in test [2] was “Dose-dependent effect”; in test [4], “Dose-dependent effect”; in test [6], 0%; in test [8], 0.7 µM; in test [9], “Dose-dependent effect”; in test [10], 0%. In [12], the Activity is recorded as 0%. The inhibition at 6.25 µg/mL in [5] amounted to 43%. Moreover, it took 20 µM to inhibit growth in test [7] by half (GI50).
